Results reported in ChEMBL document CHEMBL1132312, “Conformationally constrained butyrophenones with mixed dopaminergic (D(2)) and serotoninergic (5-HT(2A), 5-HT(2C)) affinities: synthesis, pharmacology, 3D-QSAR, and molecular modeling of (aminoalkyl)benzo- and -thienocycloalkanones as putative atypical antipsychotics” (J Med Chem, 1999).

Key:
[1] = pA2 value was evaluated by measuring the inhibition of the 5-HT-induced contraction of rat aorta.; format: functional, tissue-based
Outline: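 Thoracic aorta rings, denuded, from male 250-350-g Sprague-Dawley rats. Isometric force recorded after 60 min equilibration under 2 g load, then sensitized with 10 µM 5-HT for 8 min.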

[2] = biological target: T1, 5-hydroxytryptamine receptor 2A (Rattus norvegicus, UniProt P14842); experiment: In vitro ability to displace [3H]ketanserin binding from 5-hydroxytryptamine 2A receptor in rat membrane.
T1 sequence (P14842 whole entry): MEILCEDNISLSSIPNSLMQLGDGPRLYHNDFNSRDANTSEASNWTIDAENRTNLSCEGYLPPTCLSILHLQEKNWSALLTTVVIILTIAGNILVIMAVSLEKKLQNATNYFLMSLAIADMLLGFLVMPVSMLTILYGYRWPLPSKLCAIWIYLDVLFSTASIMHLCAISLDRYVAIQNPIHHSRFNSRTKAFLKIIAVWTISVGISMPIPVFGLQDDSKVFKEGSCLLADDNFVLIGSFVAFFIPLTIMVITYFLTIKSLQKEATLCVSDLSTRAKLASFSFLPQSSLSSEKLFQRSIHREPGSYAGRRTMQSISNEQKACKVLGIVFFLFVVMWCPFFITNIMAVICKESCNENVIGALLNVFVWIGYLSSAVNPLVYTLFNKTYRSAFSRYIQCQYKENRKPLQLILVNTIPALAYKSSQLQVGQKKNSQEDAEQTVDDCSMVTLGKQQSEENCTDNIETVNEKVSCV

Mus musculus [3] = experiment: In vivo Antipsychotic activity was quantified by induction of catalepsy in mice; format: functional
Outline: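 Male CD1 mice, 27 ± 3 g, 6-12 per group, tested 30 min after dosing. Forepaws placed on one horizontal wire, hindpaws on another 6 cm away and 2 cm lower. Holding the posture for more than 30 s scored as catalepsy. ED50 by Litchfield-Wilcoxon.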

D(1A) dopamine receptor [4] = biological target: T2, D(1A) dopamine receptor (Rattus norvegicus, UniProt P18901); experiment: In vitro ability to displace [3H]SCH-23390 binding from Dopamine 1 (D1) receptor in rat striatal membrane.; format: cell membranes
T2 sequence (P18901 whole entry): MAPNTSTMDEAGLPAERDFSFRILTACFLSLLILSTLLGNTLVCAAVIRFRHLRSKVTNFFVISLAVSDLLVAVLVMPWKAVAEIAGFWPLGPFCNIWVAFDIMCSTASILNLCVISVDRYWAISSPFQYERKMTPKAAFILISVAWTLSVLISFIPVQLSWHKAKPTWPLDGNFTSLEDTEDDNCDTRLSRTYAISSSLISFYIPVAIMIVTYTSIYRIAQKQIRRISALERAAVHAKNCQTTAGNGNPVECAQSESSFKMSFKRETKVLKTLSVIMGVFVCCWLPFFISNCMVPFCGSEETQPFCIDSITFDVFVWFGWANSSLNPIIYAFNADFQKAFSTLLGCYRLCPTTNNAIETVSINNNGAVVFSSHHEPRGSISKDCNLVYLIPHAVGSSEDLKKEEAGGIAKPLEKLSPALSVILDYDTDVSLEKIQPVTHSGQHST

Mus musculus [5] = experiment: In vivo Antipsychotic activity was quantified by inhibition of apomorphine-induced climbing(CL 95%) by mice; format: functional
Outline: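 Male CD1 mice given test drug or vehicle, then 2 mg/kg apomorphine 30 min later. Housed singly in wire cylinders; 6 per dose, 12 controls. Climbing scored 0-2 every 10 min over 30 min. Scores at 20 and 30 min summed and averaged per group. ED50 from nonlinear curve fitting.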

D(1A) dopamine receptor [6] = biological target: T2, D(1A) dopamine receptor; experiment: In vitro ability to displace [3H]SCH-23390 binding from Dopamine receptor D1 in rat striatal membrane.; format: cell membranes
Outline: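 Striatal membranes from male Sprague-Dawley rats, washed in Tris-HCl with 5 mM EDTA. Resuspended at 1.00 mg wet weight/750 µL in 50 mM Tris-HCl pH 7.4 with 120 mM NaCl, 5 mM KCl, 2 mM CaCl2 and 1 mM MgCl2. [3H]SCH23390 competition in duplicate, 15 min at 37 °C, filtered. Nonspecific binding defined with 1 µM final SCH23390. Ki = IC50/(1 + D/Kd).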

[7] = biological target: T1, 5-hydroxytryptamine receptor 2A; experiment: Compound was tested in vitro for its binding affinity towards 5-hydroxytryptamine 2A receptor from rat frontal cortex using [3H]-ketanserin as radioligand; format: tissue-based
Outline: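 Frontal cortex from male 200-250-g Sprague-Dawley rats, homogenized in 0.32 M sucrose, then washed. Pellet incubated 15 min at 37 °C to strip endogenous 5-HT. Assay buffer Tris-HCl pH 8.07 with 4 mM CaCl2 and 0.1% ascorbic acid. [3H]ketanserin competition run in triplicate, 30 min at 37 °C, with GF/C filtration. Nonspecific binding defined with methysergide. Ki = IC50/(1 + D/Kd), with Kd taken from saturation binding.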

| Structure (SMILES) | Ki [2] | Ki (D(1A) dopamine receptor [4]) | Ki (D(1A) dopamine receptor [6]) | Ki [7] | pA2 [1] | ED50 (Mus musculus [3]) | ED50 (Mus musculus [5]) |
| --- | --- | --- | --- | --- | --- | --- | --- |
| O=C1CC(CN2CCC(C(=O)c3ccc(F)cc3)CC2)Cc2ccccc21 (stereo unspecified) |  |  |  |  | 7.86 |  |  |
| COc1ccccc1N1CCN(CCC2CCc3sccc3C2=O)CC1.Cl (stereo unspecified) | 145 nM | 5370 nM |  |  | 6.95 | > 8 mg/kg | > 8 mg/kg |
| Cl.O=C(CCCN1CCN(CC2CC(=O)c3ccccc32)CC1)c1ccc(F)cc1 (stereo unspecified) | 45.7 nM |  | 7080 nM |  | 7.2 | > 8 mg/kg | > 8 mg/kg |
| Cl.O=C1CC(CN2CCC(C(=O)c3ccc(F)cc3)CC2)c2ccccc21 (stereo unspecified) | 26.3 nM |  | 1550 nM |  | 8.13 | > 4 mg/kg | > 7 mg/kg |
| O=C(c1ccc(F)cc1)C1CCN(CCC2Cc3ccccc3C2=O)CC1 (stereo unspecified) |  |  |  |  | 8.12 |  |  |
| O=C(c1ccc(F)cc1)C1CCN(CCC2CCc3ccccc3C2=O)CC1 (stereo unspecified) |  |  |  |  | 7.47 |  |  |
| COc1ccccc1N1CCN(CCC2CCc3ccccc3C2=O)CC1 (stereo unspecified) | 40.7 nM |  | 1480 nM |  | 6.72 |  |  |
| O=C(CCCN1CCN(CCC2Cc3ccccc3C2=O)CC1)c1ccc(F)cc1 (stereo unspecified) | 123 nM | 1320 nM |  |  | 7.3 |  |  |
| O=C(CCCN1CCN(CCC2CCc3ccccc3C2=O)CC1)c1ccc(F)cc1 (stereo unspecified) | 72.4 nM | 1350 nM |  |  | 7.35 |  |  |
| CN1CCN(C2=Nc3cc(Cl)ccc3Nc3ccccc32)CC1 [CLOZAPINE] |  |  |  |  |  | > 50 mg/kg | 2.21 mg/kg |
| O=C(CCCN1CCC(O)(c2ccc(Cl)cc2)CC1)c1ccc(F)cc1 [HALOPERIDOL] |  |  |  |  |  | 0.67 mg/kg | 0.14 mg/kg |
| Cc1nc2n(c(=O)c1CCN1CCC(c3noc4cc(F)ccc34)CC1)CCCC2 [RISPERIDONE] |  |  |  |  |  | > 2 mg/kg | 0.09 mg/kg |

More lines, main results first:

| Ki [2] | Ki (D(1A) dopamine receptor [4]) | Ki (D(1A) dopamine receptor [6]) | Ki [7] | Structure (SMILES) | pA2 [1] | ED50 (Mus musculus [3]) | ED50 (Mus musculus [5]) |
| --- | --- | --- | --- | --- | --- | --- | --- |
| 513 nM |  |  |  | COc1ccccc1N1CCN(CC2CC(=O)c3ccccc3C2)CC1 (stereo unspecified) | 6.48 |  |  |
| 17.8 nM |  |  |  | O=C(CCCN1CCN(CC2CC(=O)c3ccccc3C2)CC1)c1ccc(F)cc1 (stereo unspecified) | 7.27 |  |  |
| 4.68 nM | 129 nM |  |  | Cl.O=C1CC(CN2CCC(c3noc4cc(F)ccc34)CC2)Cc2sccc21 (stereo unspecified) | 9.13 | > 8 mg/kg | 1.46 mg/kg |
| 6.76 nM | 135 nM |  |  | Cl.O=C1c2sccc2CCC1CCN1CCC(c2noc3cc(F)ccc23)CC1 (stereo unspecified) |  | > 2 mg/kg | 0.5 mg/kg |
| 891 nM |  | 3720 nM |  | COc1ccccc1N1CCN(CC2CC(=O)c3ccccc32)CC1.Cl (stereo unspecified) | 6.21 | > 8 mg/kg | > 8 mg/kg |
| 107 nM | 1350 nM |  |  | Cl.O=C(CCCN1CCN(CC2CC(=O)c3ccsc3C2)CC1)c1ccc(F)cc1 (stereo unspecified) | 7.79 | > 2 mg/kg | > 8 mg/kg |
|  | 295 nM |  | 2.75 nM | Cl.O=C1c2ccsc2CCC1CCN1CCC(c2noc3cc(F)ccc23)CC1 (stereo unspecified) | 9.87 | > 2 mg/kg | 0.79 mg/kg |
| 1.45 nM |  | 1380 nM |  | Cl.O=C(c1ccc(F)cc1)C1CCN(CCC2CCc3sccc3C2=O)CC1 (stereo unspecified) | 9.02 | > 4 mg/kg | 2.03 mg/kg |
| 1510 nM | > 10000 nM |  |  | COc1ccccc1N1CCN(CC2CC(=O)c3ccsc3C2)CC1.Cl (stereo unspecified) | 5.9 | > 8 mg/kg | > 8 mg/kg |
| 57.5 nM | 427 nM |  |  | Cl.O=C1CC(CN2CCC(C(=O)c3ccc(F)cc3)CC2)Cc2sccc21 (stereo unspecified) | 7.82 | > 16 mg/kg | 1.25 mg/kg |
|  | 3090 nM |  | 288 nM | Cl.O=C(CCCN1CCN(CCC2CCc3sccc3C2=O)CC1)c1ccc(F)cc1 (stereo unspecified) | 6.83 | > 15 mg/kg | > 15 mg/kg |
| 1.74 nM |  | 126 nM |  | Cl.O=C1c2ccsc2CC1CCN1CCC(c2noc3cc(F)ccc23)CC1 (stereo unspecified) |  | > 20 mg/kg | 0.47 mg/kg |
| 11.2 nM | 562 nM |  |  | Cl.O=C(c1ccc(F)cc1)C1CCN(CCC2CCc3ccsc3C2=O)CC1 (stereo unspecified) |  | > 4 mg/kg | 1.98 mg/kg |
| 13.2 nM |  |  |  | O=C(c1ccc(F)cc1)C1CCN(CCC2CCCc3ccccc3C2=O)CC1 (stereo unspecified) | 6.75 |  |  |
| 7.08 nM |  | 2510 nM |  | O=C(O)C(=O)O.O=C(c1ccc(F)cc1)C1CCN(CCC2Cc3sccc3C2=O)CC1 (stereo unspecified) | 8.92 | > 16 mg/kg | 65 mg/kg |
| 42.7 nM |  | 324 nM |  | O=C(CCCN1CCN(CCC2Cc3sccc3C2=O)CC1)c1ccc(F)cc1 (stereo unspecified) | 7.63 | > 15 mg/kg | 3.34 mg/kg |
